# This is a sample that favours compounds with a hit; in the whole collection about 1.2% have one here.
# CRFR2-BP antag: antagonists of CRF-binding protein/CRF-R2 receptor complex; HEK293 CRF-R2/CRF-BP, CRF-induced calcium fluorescence; inhibition, % at 11.8 µM; 350,000 compounds, 0.59% hits; AID 588475;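 active means inhibition of the ligand-induced calcium signal above about 50% at the single tested concentration, limit read from the data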
# DDE Tn7 FP inh: DD(E)-Tn7 binding inhibition, primary FP screen. inhibition, % at 8.3 µM. FP displacement of FITC-Tn7 peptide from fibrin DD(E); 0% = median of compound wells per plate. P02675. 370,000 compounds, 0.13% hits;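 active means inhibition above the mean of compounds falling within the control limits plus 3 SD of them, cut at about 14% in these data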;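 further: 0% = plate median of compound wells and 100% = 10 µM Aha-Tn7 peptide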
# Target sequence (P02675 whole entry, looked up): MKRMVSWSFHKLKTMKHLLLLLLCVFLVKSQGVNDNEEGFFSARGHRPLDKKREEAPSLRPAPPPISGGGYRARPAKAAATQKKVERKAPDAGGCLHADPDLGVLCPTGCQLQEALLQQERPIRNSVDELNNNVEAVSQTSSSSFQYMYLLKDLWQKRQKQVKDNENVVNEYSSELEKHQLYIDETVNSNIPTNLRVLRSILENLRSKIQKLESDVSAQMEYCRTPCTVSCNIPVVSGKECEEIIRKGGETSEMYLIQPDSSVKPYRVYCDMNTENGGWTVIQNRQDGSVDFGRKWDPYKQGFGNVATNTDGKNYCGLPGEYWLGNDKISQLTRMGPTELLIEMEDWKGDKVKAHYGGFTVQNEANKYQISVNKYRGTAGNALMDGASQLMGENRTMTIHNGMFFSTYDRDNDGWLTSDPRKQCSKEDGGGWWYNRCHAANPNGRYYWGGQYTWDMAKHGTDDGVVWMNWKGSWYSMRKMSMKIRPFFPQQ
#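 Measure: % inhibition scaled between sample-field median and high-control FP; Test system: human fibrin DD(E); Quantity: 2 µM final DD(E) protein; Doses: one dose, 8.3 µM nominal; Schedule: compound with protein 10 min, then 3 h after probe, room temperature; Detection: fluorescence polarization; Medium: Tris buffer with calcium and detergent, pH 7.8.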
# DDE Tn6 FP inh: inhibitors of Tn6 peptide binding to human fibrin DD(E). P02675. Fibrin DD(E) TRITC-Tn6 fluorescence polarization displacement. inhibition, % at 8.3 µM. 370,000 compounds, 0.21% hits;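 active means inhibition above a per-campaign cutoff: mean of compounds within control limits plus 3 SD, cut at about 15% in these data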;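 further: 0% = median of all compound wells on the plate and 100% = blocking peptide control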
# CRFBP-R2 agonist: CRF-BP/CRF-R2 complex agonism; AID 588473; 350,000 compounds, 0.46% hits; activation, % at 13.2 µM; HEK293 CRF-R2/CRF-BP, calcium dye fluorescence (FLIPR); percent of saturating CRF peptide response;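 active means activation of at least 50%, plus an integration ratio under a set limit after plate pattern correction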;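 further: plate controls were neutral control wells without compound for no effect and CRF at EC100 for full effect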
# Starred values were filed as active, the others as inactive; nt = no result shown.
SMILES,CRFR2-BP antag,DDE Tn7 FP inh,DDE Tn6 FP inh,CRFBP-R2 agonist
CCOC(=O)/C(C#N)=C\c1ccc(N2CCN(C/C=C/c3ccccc3)CC2)cc1,-62,9,-2,55*
O=c1c2cc3cc(Cl)ccc3nc2ncn1CCc1c[nH]c2ccccc12,nt,2,-6,nt
CC(C)N1CCc2c(sc(NC(=O)CCc3ccccc3)c2C(N)=O)C1,-70,-5,-3,62*
C=CCOc1ccccc1C1C2=C(CC(C)(C)CC2=O)Nc2c1c(=O)n(C)c(=O)n2C (stereo not drawn),-20,2,-5,-1
COCCNC(=S)N1CCc2cc(OC)c(OC)cc2C1COc1ccc(C(C)C)cc1 (stereo not drawn),50*,-4,3,-2
O=C(Nc1nc2ccc(S(=O)(=O)N3CCCCC3)cc2s1)c1ccncc1,-9,4,-2,-1
CCOc1ccc(NS(=O)(=O)c2ccc(C(=O)N3CCCC(C)C3)cc2)cc1 (stereo not drawn),-26,-7,-1,55*
CCOc1ccc(-n2c(C)cc(/C=C3/C(=N)N4C(=NC3=O)SN=C4S(C)(=O)=O)c2C)cc1,93*,2,-1,2
CCc1ccc(NS(=O)(=O)c2ccc3[nH]cc(C(=O)N4CCc5ccccc54)c(=O)c3c2)cc1,-48,-2,1,1
CC1=C(C(=O)NCc2ccccn2)C2(CCC(C)CC2)OC1=O (stereo not drawn),66*,0,0,1
O=c1cnc2ccccc2n1Cc1ccccc1,-14,0,0,-1
CCCCNC(=O)c1[nH]c(C2CCNCC2)nc1-c1cccc(C(F)(F)F)c1,nt,8,-2,nt
O=C(CSc1nc(-c2ccco2)cc(C(F)(F)F)n1)NCCCN1CCOCC1,51*,4,-6,-1
CCN(CC)C(=O)CSc1ncnc2c1nnn2-c1ccc(OC)cc1,84*,nt,nt,1
O=C1S/C(=C\c2ccc(O)c([N+](=O)[O-])c2)C(=O)N1c1ccccc1Cl,55*,1,6,1
CN[C@H]1C[C@H]2c3[nH]c4c(-c5ccc6c(c5)OCO6)cccc4c3CCN2C[C@H]1[C@H](C)O,nt,-6,-6,nt
COc1ccc(CNC(=O)CCc2nc3cc(S(=O)(=O)N(C)C)ccc3n2C)cc1OC,64*,9,-7,-1
CCN(c1cccc(C)c1)c1nc2ccsc2c(=O)s1,70*,9,5,-6
O=S(=O)(c1ccc(Br)cc1Cl)N1CCN(CCO)CC1,1,10,0,0
CC(C)CN(CC(C)C)C(=O)CCCC(=O)N(CC(C)C)CC(C)C,53*,0,5,7
COc1ccccc1N1CCN(C2CCCN(C(=O)c3cc(C4CC4)on3)C2)CC1 (stereo not drawn),51*,-5,3,-3
COC(=O)C1CN(C2CCCC2)CCS(=O)(=O)N1Cc1cn(Cc2ccc(Cl)cc2)nn1 (stereo not drawn),nt,1,1,nt
COc1ccccc1CNc1ncnc2cc(Cl)ccc12,-5,10,3,0
COC(=O)c1cn(NC(=O)c2ccc(F)cc2)c(=O)c2ccccc12,105*,-3,1,0
CCc1ccc(-c2cc3c(=O)n(CC(=O)NCCCN4CCC(Cc5ccccc5)CC4)nc(C)n3n2)cc1,101*,3,-6,2
SMILES,CRFR2-BP antag,DDE Tn7 FP inh,DDE Tn6 FP inh,CRFBP-R2 agonist
CN(C)c1ccc(/C=C(/C#N)C(=O)NCc2ccccc2)o1,-99,-28,-3,108*
CCOC(=O)C1CCN(S(=O)(=O)NC[C@H]2O[C@@H](n3cnc4c(N)ncnc43)[C@H](O)[C@@H]2O)C1 (stereo partly drawn),13,-3,-2,0
c1ccc2c(CN3CCCCC3)csc2c1,35,-4,-2,96*
Cc1ccc(N2C(=O)C3C(C(=O)c4ccccc4)=NN(c4ccccc4)C3C2=O)cc1 (stereo not drawn),-86,0,0,90*
O=C1CCCN1c1ccc(S(=O)(=O)NCc2ccc(F)cc2)cc1,-3,-9,0,-1
O=C(c1cc(C2CCCCN2C(=O)OCCF)on1)N1CCOCC1 (stereo not drawn),nt,-7,0,nt
CCCN1C(=O)/C(=C\C=C2/Sc3ccccc3N2CCO)SC1=S,-3,2,4,19
N#CC1=C(N)OC2=C(C(=O)CC(c3ccccc3)C2)C1c1ccc2c(c1)OCO2 (stereo not drawn),59*,-8,4,-2
CCCCN(C(=O)c1ccc2c(c1)S(=O)(=O)N=C1CCCCCN12)c1c(N)n(CCCC)c(=O)[nH]c1=O,96*,4,-9,-1
Cc1cc(SCC(=O)Nc2cccc(S(N)(=O)=O)c2)c(C)cc1Br,103*,5,3,2
COc1ccc(CN(C)CC(=O)Nc2ccccc2C(=O)NC2CC2)cc1,-3,5,1,0
O=C(NCCc1c[nH]c2ccccc12)OCc1cn(Cc2ccc(F)cc2F)nn1,nt,0,2,nt
CCCCN1C(=O)c2ccccc2NC1c1ccc(OC)c(COc2ccc(NC(C)=O)cc2)c1 (stereo not drawn),nt,2,-4,nt
S=c1[nH]nc(-c2c[nH]c3ccccc23)o1,0,2,-10,0
CN(Cc1cn(CC2CCCCC2)nn1)S(=O)(=O)c1ccccc1Br,nt,-1,0,nt
O=C(NC1CCCC1)C1CCC(CNS(=O)(=O)c2ccc(F)cc2)CC1 (stereo not drawn),89*,-5,6,-2
OC[C@@H]1CN(CCc2ccccc2)C[C@H](n2cnc3c(N4CCOCC4)ncnc32)O1,nt,-8,1,nt
CCCC1CCC2(CC1)CCC2OC(=S)Nc1cccc(Cl)c1 (stereo not drawn),nt,-1,-6,nt
O=C(NCCc1ccccc1)C1CCN(S(=O)(=O)c2cccc3nonc23)CC1,-1,-8,6,1
CN(Cc1ccccc1)S(=O)(=O)c1nnc(NC(=O)c2ccc(F)cc2)s1,59*,-2,-6,0
O=C1C(Cl)=C(Nc2ccccc2)C(=O)c2ccccc21,83*,-7,-5,-2
COc1cc2c(cc1OC)/C(=C/C(=O)c1ccc(OC)c([N+](=O)[O-])c1)NCC2,57*,-1,-5,0

# Assay outcomes deposited in PubChem by several laboratories.
